Measurements of several laboratories.
Protocols differ between the studies behind these lines.
Target: Serine/threonine-protein kinase NIM1 (NIM1K, Homo sapiens, UniProt Q8IY84)

CC(=O)C1=C(C)N(c2cccc(C(F)(F)F)c2)C(=O)N[C@@H]1c1ccc(C#N)nc1 — remaining binding (cell-free assay; competition with immobilised ligand; 1 µM): 83.5%
CN(C)c1nccc(-c2cnn3ncccc23)n1 — remaining binding (binding; 1 µM): 52%
Cc1cnc(Nc2ccc(C(=O)N3CCC(N4CCCC4)CC3)cc2)nc1-c1cc2ccccc2s1 — remaining binding (binding; competition with immobilised ligand; 1 µM): 22%
Cc1nc(C2CCN(C(=O)c3ccc(OC(F)(F)F)cc3N)CC2)c2ncc(N3CCN(C)CC3)cc2n1 — remaining binding (cell-free assay; competition with immobilised ligand; 1 µM): 89%
Cc1cnn2ncc(-c3ccnc(N(C)C)n3)c2c1 — remaining binding (binding; 1 µM): 92%
c1cncc(-c2cccc(Nc3nccc(NC4CCCCC4)n3)c2)c1 — remaining binding (binding; competition with immobilised ligand; 10 µM): 88%
CC1=C(C#N)[C@@H](c2ccc3[nH]nc(C)c3c2)C(C#N)=C(c2ccc(Cl)cc2)N1 — remaining binding (cell-free assay; competition with immobilised ligand; 1 µM): 100%
FC(F)(F)Oc1cccc(-c2cnc3ccc(-c4ccncc4)nn23)c1 — remaining binding (cell-free assay; competition with immobilised ligand; 5 µM): 87%
O=C(c1ccc(Nc2nccc(-c3cc4ccccc4s3)n2)cc1)N1CCC(N2CCCC2)CC1 — remaining binding (binding; competition with immobilised ligand; 1 µM): 80%
CS(=O)(=O)NCC[C@H](NC(=O)c1cncc2c1cnn2-c1ccc(F)cc1)c1ccnc(S(C)(=O)=O)c1 — remaining binding (cell-free assay; competition with immobilised ligand; 1 µM): 100%
O=C(NCC1CCOCC1)c1n[nH]cc1NC(=O)c1c(F)cccc1F — remaining binding (binding; competition with immobilised ligand; 1 µM): 97%
COc1cnc(Nc2cccc(S(N)(=O)=O)c2)nc1N1CCN(c2ccccc2)CC1 — remaining binding (binding; competition with immobilised ligand; 1 µM): 71%
Nc1ncc2c(n1)-c1c([nH]c3ccc(C#CC4CC4)cc13)CCCC2 — remaining binding (binding; competition with immobilised ligand; 1 µM): 61%
C=CC(=O)N1CCC(C(=O)NCC(=O)N2CCN(c3nc(-c4cnc(N)nc4C(F)F)nc(N4CCOCC4)n3)CC2)CC1 — remaining binding (binding; competition with immobilised ligand; 1 µM): 100%
CC1CCCN1c1nccc(-c2cnn3ncccc23)n1 (stereo not shown) — remaining binding (binding; 1 µM): 95%
COc1ccc2c(c1)O[C@H](c1ccc(OC)c(OC)c1)C[C@@H]2NC(=O)C1(c2ccc3c(c2)OC(F)(F)O3)CC1 — remaining binding (cell-free assay; competition with immobilised ligand; 1 µM): 84%
C[C@H]1CCN(c2nccc(-c3cnn4ncccc34)n2)C1 — remaining binding (binding; 1 µM): 82%
CNC(=O)[C@@H]1CC[C@@H](n2c(-c3ccc4cnccc4c3)nc3ccc(C(=O)NCc4cccc(C(N)=O)c4)cc32)C1 — remaining binding (binding; competition with immobilised ligand; 1 µM): 100%
CN(c1nccc(-c2cnn3ncccc23)n1)C1CC1 — remaining binding (binding; 1 µM): 100%
CS(=O)(=O)N1CCCC(NC(=O)[C@H](CCC2CCCCC2)NC(=O)c2ccc(CNC(=O)c3cnc4ccccn34)cc2)C1 (stereo partly shown) — remaining binding (cell-free assay; competition with immobilised ligand; 0.1 µM): 64%
O=C(NCCCN1CCOCC1)c1ccc(Nc2nccc(-c3cc4ccccc4s3)n2)cc1 — remaining binding (binding; competition with immobilised ligand; 1 µM): 86%
CN(C)c1ncc(F)c(-c2cnn3ncccc23)n1 — remaining binding (binding; 1 µM): 69%
